# B1: S-adenosylmethionine decarboxylase proenzyme (Rattus norvegicus), P17708 (protein)
# chain: MEAAHFFEGTEKLLEVWFSRQQSDASQGSGDLRTIPRSEWDVLLKDVQCSIISVTKTDKQEAYVLSESSMFVSKRRFILKTCGTTLLLKALVPLLKLARDYSGFDSIQSFFYSRKNFMKPSHQGYPHRNFQEEIEFLNAIFPNGAAYCMGRMNSDCWYLYTLDLPESRVINQPDQTLEILMSELDPAVMDQFYMKDGVTAKDVTRESGIRDLIPGSVIDATLFNPCGYSMNGMKSDGTYWTIHITPEPEFSYVSFETNLSQTSYDDLIRKVVEVFKPGKFVTTLFVNQSSKCRTVLSSPQKIDGFKRLDCQSAMFNDYNFVFTSFAKKQQQQS
# What was measured:
# [1] = target: T1, S-adenosylmethionine decarboxylase proenzyme (Rattus norvegicus, UniProt P17708); assay: Tested for inhibition against S-adenosyl-L-methionine decarboxylase from rat liver
# T1 sequence (P17708 whole entry): B1 chain
# Outline: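 Partially purified rat liver enzyme; 0.1 M sodium phosphate pH 7.0, 2.5 mM DTT, 2.5 mM putrescine; S-[1-14C]adenosyl-L-methionine at 2.0 × 10⁻⁶ to 1.60 × 10⁻⁴ M; inhibitor 6.25 × 10⁻⁵, 1.25 × 10⁻⁴, 2.50 × 10⁻⁴ M; 30 min, 37 °C; released 14CO2 trapped in ethanolamine and counted, blank-corrected; apparent Ki from short incubations.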
# [2] = target: T2, S-adenosylmethionine decarboxylase proenzyme (Rattus norvegicus) (UniProt P17708); assay: Tested for S-adenosyl-L-methionine decarboxylase activity recovered after 80 min of 0.2 mM compound in incubation media; format: functional
# T2 sequence (whole entry): B1 chain
# Outline: (§1)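 Rat liver enzyme (105000g supernatant from livers of male Sprague-Dawley rats, ammonium sulfate 35–65% cut, methylglyoxal bis(guanylhydrazone)-Sepharose eluate) preincubated at 37 °C, pH 7.0, with 0.3 mg BSA, inhibitor 0, 0.2 or 0.4 mM, ±1.0 mM sodium cyanoborohydride. Aliquots taken at 0, 40, 80 min; activity assayed at 0.2 mM substrate; expressed as % of no-addition control.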
# [3] = target: T2, S-adenosylmethionine decarboxylase proenzyme (Rattus norvegicus); assay: Tested for S-adenosyl-L-methionine decarboxylase activity recovered after 40 min of 0.4 mM compound in incubation media; format: functional; outline: as §1
# [4] = target: T2, S-adenosylmethionine decarboxylase proenzyme (Rattus norvegicus); assay: Tested for S-adenosyl-L-methionine decarboxylase activity recovered after 40 min of 0.2 mM compound in incubation media; format: functional; outline: as §1
# [5] = target: T2, S-adenosylmethionine decarboxylase proenzyme (Rattus norvegicus); assay: Tested for S-adenosyl-L-methionine decarboxylase activity recovered after 80 min of 0.4 mM compound in incubation media; format: functional; outline: as §1
# [6] = target: T2, S-adenosylmethionine decarboxylase proenzyme (Rattus norvegicus); assay: Tested for S-adenosyl-L-methionine decarboxylase activity recovered after 40 min of 0.2 mM + 1 mM NaBH3CN compound in incubation media; format: functional; outline: as §1
# [7] = target: T2, S-adenosylmethionine decarboxylase proenzyme (Rattus norvegicus); assay: Tested for S-adenosyl-L-methionine decarboxylase activity recovered after 40 min of 0.2 mM + 1 mM NaBH3CN compound in incubation media
# [8] = target: T2, S-adenosylmethionine decarboxylase proenzyme (Rattus norvegicus); assay: Tested for S-adenosyl-L-methionine decarboxylase activity recovered after 40 min of 0.2 nM compound in incubation media; format: functional; details: in the assay text read “0.2 mM” for “0.2 nM”
# Outline: (§2)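 Partially purified rat liver AdoMetDC (ammonium sulfate, then MGBG-Sepharose) preincubated at 37 °C, pH 7.0, with BSA and 0.2 mM inhibitor, no reductant. Aliquots removed at 40 or 80 min, then assayed 30 min at 37 °C in phosphate pH 7.0 with 2.5 mM putrescine, DTT and 0.2 mM [1-14C]AdoMet. Released 14CO2 trapped and counted; activity given as % of buffer-only control at the same time.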
# [9] = target: T2, S-adenosylmethionine decarboxylase proenzyme (Rattus norvegicus); assay: Tested for S-adenosyl-L-methionine decarboxylase activity recovered after 80 min of 0.4 mM compound in incubation media
# [10] = target: T2, S-adenosylmethionine decarboxylase proenzyme (Rattus norvegicus); assay: Tested for S-adenosyl-L-methionine decarboxylase activity recovered after 40 min of 0.4 mM compound in incubation media
# [11] = target: T2, S-adenosylmethionine decarboxylase proenzyme (Rattus norvegicus); assay: Tested for S-adenosyl-L-methionine decarboxylase activity recovered after 80 min of 0.2 nM compound in incubation media; format: functional; details: in the assay text read “0.2 mM” for “0.2 nM”; outline: as §2
# [12] = substrate: C[S+](CC[C@H](N)C(=O)[O-])C[C@H]1O[C@@H](n2cnc3c(N)ncnc32)[C@H](O)[C@@H]1O
Molecule,Ki [1] [µM],Activity [2] [%],Activity [3] [%],Activity [4] [%],Activity [5] [%],Activity [6] [%],Activity [7] [%],Activity [8] [%],Activity [9] [%],Activity [10] [%],Activity [11] [%],Km [12] [µM]
C[S+](CCC(C)(N)C(=O)O)C[C@H]1O[C@@H](n2cnc3c(N)ncnc32)[C@H](O)[C@@H]1O (some centres undefined),180,81,77,89,62,50,–,–,–,–,–,–
CN(CCCN)C[C@H]1O[C@@H](n2cnc3c(N)ncnc32)[C@H](O)[C@@H]1O,110,–,–,–,–,–,94,95,97,93,97,–
CC(N)CC[S+](C)C[C@H]1O[C@@H](n2cnc3c(N)ncnc32)[C@H](O)[C@@H]1O (some centres undefined),120,–,–,–,–,–,21,75,42,65,66,–
B1,–,–,–,–,–,–,–,–,–,–,–,51.4

# — ChEMBL document CHEMBL1121382, “Inhibitors of polyamine biosynthesis. 8. Irreversible inhibition of mammalian S-adenosyl-L-methionine decarboxylase by substrate analogues” (J Med Chem, 1980)
